Our source for the IC50 and inhibition values is ChEMBL document CHEMBL1944598, “First synthesis and anticancer activity of novel naphthoquinone amides” (Eur J Med Chem, 2012).

One assay concerns KB. As to the kind of experiment: Cytotoxicity against human KB cells after 3 days by resazurin microplate assay. The format is functional, cell-based. The method, boiled down:
(§1)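 Log-phase cells seeded at 7×10^4 cells/mL (KB) or 9×10^4 cells/mL (MCF-7) onto compounds in 0.5% DMSO. Incubated 3 days at 37 °C, 5% CO₂, then resazurin added for 4 h. Fluorescence read at ex 530/em 590 nm. IC50 by curve fit from 6 two-fold serial dilutions. Doxorubicin positive, 0.5% DMSO negative control. Mean of three replicates ± SD.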
On the technique in general: The colour change of resazurin is a common sign of viable cells or microbes.

For another assay, the system named is NCI-H187. As to the kind of experiment: Cytotoxicity against human NCI-H187 cells after 5 days by resazurin microplate assay. The format is functional, cell-based. The conditions noted are these: NCI-H187, 120 h. The method, boiled down: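 Log-phase NCI-H187 cells diluted to 9×10^4 cells/mL and seeded onto compounds in 0.5% DMSO. After 5 days at 37 °C, 5% CO₂, resazurin added for 4 h. Fluorescence read at ex 530/em 590 nm. IC50 fitted from 6 two-fold serial dilutions. Doxorubicin and 0.5% DMSO controls. Mean of three replicates ± SD.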

A further assay has as its system MCF7. Briefly: Cytotoxicity against human MCF7 cells after 3 days by resazurin microplate assay. The format is functional, cell-based. The method, boiled down: as §1
Another assay has as its system Vero. As to the kind of experiment: Cytotoxicity against african green monkey Vero cells expressing GFP after 4 days by fluorescence assay. To be noted: Chlorocebus sabaeus, 96 h. Type of assay: cell-based. The method, boiled down: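 Vero (African green monkey kidney) cells stably transfected with pEGFP-N1, kept in MEM with 10% heat-inactivated FBS, 2 mM L-glutamine, 1 mM pyruvate, geneticin. Cells seeded at 3.3 × 10⁴ cells/mL onto compounds diluted in 0.5% DMSO, 4 days at 37 °C, 5% CO₂. Bottom-read fluorescence (ex 485/em 535 nm), day-0 background subtracted. IC50 by curve fit from 6 two-fold dilutions.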

For assay [1], the target named is DNA topoisomerase 2-alpha (Homo sapiens) (UniProt P11388). As to the kind of experiment: Inhibition of human topoisomerase 2alpha-mediated decatenation of kinetoplast DNA at 10 uM after 1 hr using ethidium bromide by agarose gel electrophoresis analysis relative to doxorubicin. In short, it runs like this:
(§2)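 Doxorubicin as positive control. Stopped with Sarkosyl loading dye. Run on 1% agarose in 0.5x TBE with ethidium bromide at 50 V, imaged under UV. Decatenated and linearized kDNA used as markers.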

The target is the same in assay [2]. As to the kind of experiment: Inhibition of human topoisomerase 2alpha-mediated decatenation of kinetoplast DNA at 50 uM after 1 hr using ethidium bromide by agarose gel electrophoresis analysis. The method, boiled down:
as §2

Assay [3] has the same target. Briefly: Inhibition of human topoisomerase 2alpha-mediated decatenation of kinetoplast DNA at 20 uM after 1 hr using ethidium bromide by agarose gel electrophoresis analysis. In short, it runs like this: as §2
[4] abbreviates: Homo sapiens, KB, 72 h, read-out: IC50.
Setting [5] is: Homo sapiens, MCF7, 72 h, read-out: IC50.

The source made the active and inactive calls. The rule behind the calls is not given here.

DNA topoisomerase 2-alpha (Homo sapiens), sequence (P11388 whole entry): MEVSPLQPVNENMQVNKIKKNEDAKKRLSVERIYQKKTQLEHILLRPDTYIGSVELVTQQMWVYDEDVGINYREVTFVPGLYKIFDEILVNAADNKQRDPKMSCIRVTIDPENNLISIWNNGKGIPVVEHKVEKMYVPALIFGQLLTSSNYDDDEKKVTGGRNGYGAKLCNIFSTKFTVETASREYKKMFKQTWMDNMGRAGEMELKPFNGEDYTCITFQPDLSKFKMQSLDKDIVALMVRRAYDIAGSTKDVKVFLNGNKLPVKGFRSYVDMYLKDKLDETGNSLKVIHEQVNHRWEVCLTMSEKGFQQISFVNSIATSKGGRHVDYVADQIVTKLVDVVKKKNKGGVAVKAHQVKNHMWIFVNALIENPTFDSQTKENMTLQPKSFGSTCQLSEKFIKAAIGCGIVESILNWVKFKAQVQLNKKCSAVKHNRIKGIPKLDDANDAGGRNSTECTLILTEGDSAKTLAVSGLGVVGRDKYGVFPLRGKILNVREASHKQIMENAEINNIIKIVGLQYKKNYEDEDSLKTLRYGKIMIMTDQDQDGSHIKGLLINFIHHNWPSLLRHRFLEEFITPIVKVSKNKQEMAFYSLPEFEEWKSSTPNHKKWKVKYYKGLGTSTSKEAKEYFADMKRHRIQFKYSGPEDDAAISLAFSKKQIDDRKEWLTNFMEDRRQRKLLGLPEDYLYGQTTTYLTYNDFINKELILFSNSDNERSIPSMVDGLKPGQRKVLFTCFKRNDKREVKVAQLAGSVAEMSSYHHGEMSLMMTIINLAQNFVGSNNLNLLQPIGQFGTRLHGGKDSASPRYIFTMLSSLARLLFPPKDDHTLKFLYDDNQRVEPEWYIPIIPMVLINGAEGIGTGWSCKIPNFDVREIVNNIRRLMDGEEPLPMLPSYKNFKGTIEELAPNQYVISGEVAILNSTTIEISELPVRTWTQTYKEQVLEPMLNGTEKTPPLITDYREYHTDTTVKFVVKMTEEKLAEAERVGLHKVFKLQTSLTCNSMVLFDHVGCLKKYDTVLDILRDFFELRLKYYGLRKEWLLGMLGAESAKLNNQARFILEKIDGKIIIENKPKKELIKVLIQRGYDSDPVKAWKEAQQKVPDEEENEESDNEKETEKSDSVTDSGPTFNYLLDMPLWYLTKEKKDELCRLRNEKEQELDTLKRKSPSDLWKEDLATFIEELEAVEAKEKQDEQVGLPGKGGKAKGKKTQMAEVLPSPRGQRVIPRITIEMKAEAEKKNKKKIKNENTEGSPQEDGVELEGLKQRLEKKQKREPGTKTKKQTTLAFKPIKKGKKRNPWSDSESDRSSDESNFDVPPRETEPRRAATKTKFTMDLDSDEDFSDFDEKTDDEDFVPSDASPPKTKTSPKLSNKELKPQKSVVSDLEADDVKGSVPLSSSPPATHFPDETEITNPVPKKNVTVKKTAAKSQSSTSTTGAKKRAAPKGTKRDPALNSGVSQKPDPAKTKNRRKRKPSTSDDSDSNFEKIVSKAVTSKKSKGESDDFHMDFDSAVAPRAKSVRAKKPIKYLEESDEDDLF

As to `COC1=C(CC(C)(C)CNC(=O)c2cc(OC)c3ccccc3c2OC)C(=O)c2ccccc2C1=O`, the IC50 (in general, the concentration at which inhibition is half-maximal) was 41.2 µM with KB (setting [4]), 19.6 µM in the assay on NCI-H187, “Not Active” with MCF7 (mcf7) and 30.1 µM in the assay with Vero.

On to `CC(C)(CNC(=O)c1ccc2ccccc2c1)CC1=C(O)C(=O)c2ccccc2C1=O`, for which the IC50 stood at 9 µM with KB (setting [4]), 19.5 µM in the assay with NCI-H187, 28.2 µM in the assay on MCF7 (setting [5]) and 46.6 µM with Vero. The inhibition entry in assay [1] was “inactive”. In addition, in assay [2], the inhibition result is “Active”.

For `COC1=C(CC(C)(C)CNC(=O)c2cc(OC)ccc2OC)C(=O)c2ccccc2C1=O`, the IC50 with KB (setting [4]) came out at 34.3 µM; in the assay with NCI-H187 it was 74.3 µM; in the assay on MCF7 (setting [5]) it was 57.9 µM; with Vero, 36.2 µM.

Turning to `CC(C)(CNC(=O)c1ccc2ccccc2c1O)CC1=C(O)C(=O)c2ccccc2C1=O`, the inhibition result in assay [3] and in assay [2] was “Active” each time. For the same molecule, the half-inhibitory concentration (IC50) in the assay on KB (setting [4]) came to 26.9 µM; in the assay with NCI-H187 it was 14.4 µM; in the assay on MCF7 (setting [5]), 79.5 µM; in the assay with Vero, 93.7 µM. The inhibition entry in assay [1] was “inactive”.

Turning to `COc1ccc(O)c(C(=O)NCC(C)(C)CC2=C(O)C(=O)c3ccccc3C2=O)c1`, the IC50 entry in the assay with KB (kb) is “Not Active”; in the assay with NCI-H187, 15 µM; in the assay with MCF7 (setting [5]), 39.6 µM; with Vero, 31.1 µM.

`COC1=C(CC(C)(C)CNC(=O)c2ccc3ccccc3c2)C(=O)c2ccccc2C1=O`: the half-inhibitory concentration (IC50) amounted to 34.1 µM in the assay on KB (setting [4]), 25.7 µM with NCI-H187, 52.5 µM with MCF7 (setting [5]) and 36 µM with Vero.

Take `COc1ccc(OC)c(C(=O)NCC(C)(C)CC2=C(O)C(=O)c3ccccc3C2=O)c1`: the half-inhibitory concentration (IC50) with KB (setting [4]) was determined as 86.6 µM; in the assay with NCI-H187, 40.9 µM; in the assay on MCF7 (setting [5]) it was 99.4 µM; with Vero it was 89.1 µM.

In the case of `COc1cc(C(=O)NCC(C)(C)CC2=C(O)C(=O)c3ccccc3C2=O)c(OC)c2ccccc12`, the half-inhibitory concentration (IC50) was 47 µM in the assay with KB (setting [4]), 19.8 µM in the assay on NCI-H187, “Not Active” with MCF7 (mcf7) and 17.7 µM with Vero. In addition, the inhibition entry in assay [1] was “inactive”. In addition, the inhibition result in assay [2] is “Active”.

Regarding `COC1=C(CC(C)(C)CNC(=O)c2ccccc2OC)C(=O)c2ccccc2C1=O`, the 50% inhibitory concentration (IC50) in the assay with KB (setting [4]) was 33.2 µM; in the assay with NCI-H187, 34.7 µM; in the assay on MCF7 (setting [5]) it was 70.7 µM; in the assay on Vero, 27.3 µM.

Regarding `COC1=C(CC(C)(C)CNC(=O)c2ccccc2)C(=O)c2ccccc2C1=O`, the concentration for half-maximal inhibition (IC50) stood at 117 µM with KB (setting [4]), 19.1 µM with NCI-H187, 61.8 µM in the assay with MCF7 (setting [5]) and 12.3 µM with Vero.

Turning to `CC(C)(CNC(=O)c1ccccc1)CC1=C(O)C(=O)c2ccccc2C1=O`, the 50% inhibitory concentration (IC50) in the assay with KB (setting [4]) turned out to be 15.2 µM; with NCI-H187 it was 40.1 µM; in the assay on MCF7 (setting [5]) it was 37.1 µM; in the assay on Vero, 50.5 µM.

With `COc1cc(C(=O)NCC(C)(C)CC2=C(O)C(=O)c3ccccc3C2=O)c(O)c2ccccc12`, the inhibition result in assay [3] and in assay [2] was “Active” throughout. The IC50 stood at 8.62 µM in the assay on KB (setting [4]), 26 µM in the assay on NCI-H187, 35.6 µM with MCF7 (setting [5]) and 15.8 µM with Vero. The inhibition result in assay [1] was “inactive”.

Turning to `CC(C)(CNC(=O)c1ccccc1O)CC1=C(O)C(=O)c2ccccc2C1=O`, the IC50 stood at 44.9 µM in the assay with KB (setting [4]), 8.83 µM in the assay with NCI-H187, 28.1 µM with MCF7 (setting [5]) and 32.1 µM in the assay with Vero. Besides, the inhibition result in assay [1] is “inactive”. The inhibition entry in assay [2] is “Active”.

In the case of `COC1=C(CC(C)(C)CNC(=O)c2ccc3ccccc3c2OC)C(=O)c2ccccc2C1=O`, the half-inhibitory concentration (IC50) in the assay on KB (setting [4]) was found to be 64.1 µM; in the assay on NCI-H187, 53.2 µM; in the assay with MCF7 (setting [5]) it was 95.7 µM; in the assay with Vero it was 60.6 µM.

On to `COc1c(C(=O)NCC(C)(C)CC2=C(O)C(=O)c3ccccc3C2=O)ccc2ccccc12`, for which the IC50 in the assay with KB (setting [4]) was 66.9 µM; with NCI-H187, 37 µM; in the assay with MCF7 (setting [5]), 39.8 µM; in the assay on Vero, 47.3 µM.

Turning to `COc1cccc2c1C(=O)c1c(O)c3c(c(O)c1C2=O)C[C@@](O)(C(=O)CO)C[C@@H]3O[C@H]1C[C@H](N)[C@H](O)[C@H](C)O1` [DOXORUBICIN], the IC50 in the assay on KB (setting [4]) is 0.9 µM; with NCI-H187 it was 0.16 µM; in the assay with Vero, 28.8 µM.

For the molecule `COc1ccccc1C(=O)NCC(C)(C)CC1=C(O)C(=O)c2ccccc2C1=O`, the IC50 in the assay with KB (setting [4]) is 26.3 µM; in the assay on NCI-H187, 42.9 µM; in the assay with MCF7 (setting [5]) it was 111 µM; in the assay on Vero, 31.2 µM.
